Screens from PubChem.
In the library only some 1% were active in any assay of this set; here they are far more common.
PvdQ inh: blocks Pseudomonas aeruginosa PvdQ acylase activity. purified PvdQ acylase, fluorescence plate reader. inhibition, % at 10 µM. 340,000 tested, 0.063% active. AID 488965; in the data active = inhibition above about 30%, passing the limit was not always enough;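 note: 0% = vehicle neutral wells and 100% = reference inhibitor wells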
PglD DTNB: inhibitors of Campylobacter jejuni PglD acetyltransferase; purified PglD enzyme, DTNB colorimetric CoA detection; inhibition, % at 12.5 µM; 360,000 tested, 0.098% active; in the data active = inhibition above about 16%, passing the limit was not always enough
VIM-2 inh: blocks Pseudomonas aeruginosa VIM-2 metallo-beta-lactamase | 290,000 tested, 0.89% active | inhibition, % at 5.6 µM | purified VIM-2, nitrocefin hydrolysis, epi-absorbance fluorescence;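 active = inhibition above the mean of all tested compounds plus 3 SD, cutoff set per screening run, cut at about 7.5% in these data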;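 note: red hydrolysis product quenches plate fluorescence so inhibitors raise well fluorescence; 0% = enzyme with DMSO and 100% = DMSO without enzyme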
PDI inh: blocks human protein disulfide isomerase activity | PDI insulin aggregation turbidity, A650, 90 min | 350,000 tested, 0.052% active | AID 588391 | P07237 | inhibition, % at 10 µM;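 active = mean inhibition across replicates of 30% or more, whatever share of single replicates reach that level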
IMP-1 inhibitor: inhibitors of Pseudomonas aeruginosa IMP-1 metallo-beta-lactamase; purified IMP-1, nitrocefin hydrolysis, epi-absorbance fluorescence; inhibition, % at 5.6 µM; 290,000 tested, 0.45% active; AID 1556;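 active = inhibition above the mean plus 3 SD of all compounds in the same screening run, cut at about 4.5% in these data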;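 note: 0% = IMP-1 with DMSO and 100% = DMSO wells lacking enzyme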
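System – purified recombinant IMP-1 beta-lactamase · Input – IMP-1 dispensed at 0.2 nM · Timing – 15 min preincubation plus 25 min reaction at 25 °C · Signal – Epi-absorbance fluorescence, 480 nm excitation, 530 nm emission · Measure – percent IMP-1 inhibition derived from blank-referenced optical density · Controls – Enzyme-plus-DMSO low control, enzyme-free DMSO high control · Replication – singlicate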
ERp5 inh: blocks human ERp5 reductase activity on insulin; Q15084; ERp5 insulin aggregation, absorbance 650 nm, 90 min; inhibition, % at 9.99 µM; 350,000 tested, 0.05% active;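 active = mean replicate inhibition above about 25%, with every replicate also reaching it, limit read from the data, passing the limit was not always enough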
Target sequence (Q15084 whole entry, looked up): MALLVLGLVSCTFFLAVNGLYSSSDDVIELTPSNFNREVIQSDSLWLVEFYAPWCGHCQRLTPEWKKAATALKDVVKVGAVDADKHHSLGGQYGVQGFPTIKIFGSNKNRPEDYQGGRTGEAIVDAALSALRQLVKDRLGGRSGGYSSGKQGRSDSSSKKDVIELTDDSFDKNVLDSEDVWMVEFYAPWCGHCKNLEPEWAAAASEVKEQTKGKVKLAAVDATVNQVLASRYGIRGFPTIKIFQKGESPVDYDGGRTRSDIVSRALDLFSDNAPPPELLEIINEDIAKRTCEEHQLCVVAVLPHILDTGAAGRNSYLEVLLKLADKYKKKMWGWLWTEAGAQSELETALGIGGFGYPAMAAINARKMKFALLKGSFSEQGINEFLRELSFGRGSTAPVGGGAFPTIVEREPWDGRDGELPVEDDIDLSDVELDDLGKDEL
* hit, by the source's call; ? = inconclusive; . = no result given; ! = not confirmed by another sample.

SMILES	PvdQ inh	PglD DTNB	VIM-2 inh	PDI inh	IMP-1 inhibitor	ERp5 inh
O=C(NN=c1c(=O)c2ccccc2c1=O)c1ccccc1	-7	7	-1	1	-3	33*
CN1C(=O)c2cc(NC(=O)Cc3ccccc3)ccc2OC[C@@H]2O[C@H](CC(=O)O)CC[C@@H]21	.	-3	.	.	.	0
Cc1noc(C)c1NC(=O)N(C)C[C@H]1Oc2ccc(NC(=O)c3ccncc3)cc2C(=O)N([C@H](C)CO)C[C@@H]1C	-13	1	.	12	.	28*!
CCS(=O)(=O)Nc1ccc2c(c1)C(=O)N(C)C[C@@H](OC)[C@H](C)CN(CCC(F)(F)F)[C@@H](C)CO2	.	4	.	.	.	0
CC(Oc1ccc2c(c1)oc(=O)c1ccccc12)C(=O)NCCCN1CCOCC1 (stereo unspecified)	-5	3	12*	-5	-3	3
COc1ccccc1-c1ccc(/C=C2\C=CC(=O)O2)o1	-6	-7	5	-5	5.4*	4
CCCN1C[C@@H](C)[C@@H](OC)CN(C)C(=O)c2cc(NS(C)(=O)=O)ccc2OC[C@@H]1C	.	0	.	.	.	.
C=CCn1c(SCC(=O)N2CCN(C(=O)c3ccco3)CC2)nc2sc(CC)cc2c1=O	8	0	12*	-5	-1	.
COc1ccc2cc(C)c3nnc(SCC(=O)Nc4cc(OC)c(OC)cc4C(=O)O)n3c2c1	?	-10	0	-9	-1	2
CCOc1ccc(CNC(=S)Nc2ccccc2)cc1Cl	-14	-2	-1	-1	6.3*	-1
CC(=O)Nc1ccc2cc3ccc(NC(C)=O)cc3nc2c1	-15	2	8.4*	-6	3	3
CCn1c(SCC(=O)N2CCOCC2)nc2c([nH]c3ccccc32)c1=O	-24	-1	8.0*	8	-1	-2
COc1ccc(N=C2S/C(=C\c3ccc(OCC(=O)O)cc3)C(=O)N2CCc2c[nH]c3ccccc23)cc1	-10	.	-3	-1	-2	31*
CC(=O)c1ccc(OCCCC(=O)Nc2cccc(S(=O)(=O)N3CCOCC3)c2)cc1	1	-7	.	9	.	2
CO[C@@H]1CN(C)C(=O)c2cc(NC(=O)NC(C)C)ccc2OC[C@@H](C)N(CCC(F)(F)F)C[C@H]1C	.	10	.	.	.	.
N=c1c(C(=O)NC2CCCCC2)cc2c(=O)n3ccccc3nc2n1Cc1ccccc1	-9	-1	6	-4	-2	-6
CC(C)NC(=O)N(C)C[C@H]1OCCCC[C@@H](C)Oc2ccc(NC(=O)CCC(F)(F)F)cc2C(=O)N([C@@H](C)CO)C[C@H]1C	.	2	.	.	.	-2
CCNC(=O)Nc1ccc2c(c1)C(=O)N(C)[C@@H]1CC[C@H](CC(=O)NCCOC)O[C@@H]1CO2	.	4	.	.	.	-3
CN(C)C(=O)/C(=C\c1ccc(-c2cccc([N+](=O)[O-])c2)o1)NC(=O)c1ccccc1	-11	.	9.2*	-5	1	-2
O=C(NCCCN1CCN(c2cccc(Cl)c2)CC1)c1cccc(N2CCCC2=O)c1	-13	.	-4	13	-3	.
C[C@@H]1CN([C@@H](C)CO)C(=O)c2cc(NS(=O)(=O)c3cn(C)cn3)ccc2O[C@H]1CN(C)CC1CCCCC1	.	8	.	.	.	6
O=C(NC[C@@H]1CC[C@H]2[C@H](CN2Cc2ccc(Oc3ccccc3)cc2)O1)C1CCOCC1	.	.	.	.	.	4
O=C(O)CC/C(=C\c1ccc(Cl)c([N+](=O)[O-])c1)c1nc2ccccc2s1	-1	0	9.2*	8	0	2
CCOc1nc(Nc2ccc(OC)c(Cl)c2)nc(OCC)n1	1	0	10*	1	-4	.
CCOc1ccc(N2C(=O)C3Sc4[nH]c(=O)sc4C(/C=C/c4ccccc4)C3C2=O)cc1 (stereo unspecified)	3	-3	0	2	8.0*	7
SMILES	PvdQ inh	PglD DTNB	VIM-2 inh	PDI inh	IMP-1 inhibitor	ERp5 inh
Cc1ccccc1NC(=O)COC(=O)CCc1nc2ccccc2c(=O)[nH]1	-13	3	-3	-5	-2	3
CC(=O)N[C@H]1CC[C@H](CCNC(=O)C2CC2)O[C@@H]1CO	.	-2	.	.	.	1
CC(C)C#Cc1ccc2c(c1)O[C@@H](CN(C)C(=O)NC(C)C)[C@H](C)CN([C@@H](C)CO)S2(=O)=O	.	2	.	.	.	.
Cc1ccnc(N2CCN(c3cc(C)c(C#N)c4nc5ccccc5n34)CC2)c1	-8	8	-1	0	-3	.
C[C@@H]1CN([C@H](C)CO)C(=O)c2cc(NC(=O)Nc3ccc(F)cc3)ccc2O[C@H]1CN(C)Cc1ccc(-c2ccccc2)cc1	.	1	.	.	.	51*
CC(C)(C)OC(=O)N1CCC(c2c(C(=O)O)cnn2-c2ccc(Cl)cc2)CC1	0	-4	3	11	2	.
[N-]=[N+]=Nc1ccccc1C[C@@]1(C(=O)NCc2ccccc2)N=C(c2ccc(OCCCO)cc2)O[C@@H]1c1ccccc1N=[N+]=[N-]	.	-5	.	.	.	-3
COc1ccc2c3c(n(C)c2c1)[C@H](CO)N(C(C)=O)CC31CN(C(=O)Nc2ccc(F)cc2)C1	.	.	.	.	.	8
CCCNC(=O)c1ccc(N2CCC3(CC2)CC(c2ccccc2)=NO3)c(NC(=O)Cc2ccc(F)cc2)c1	-18	-3	-1	10	9.9*	4
O=[N+]([O-])c1ccc(N2CCCCC2)cc1	48*	-4	-1	0	-4	-1
Cc1ccc(COc2cccc3c2CCN(Cc2ccc(F)cc2)C3=O)cc1	-8	.	-1	0	4	.
O=C(N/N=C/c1coc2ccccc2c1=O)c1cc(O)cc(O)c1	-14	.	0	17	-1	-4
Cc1cc(OC(=O)c2ccco2)c2c(C)cc(=O)oc2c1	-5	.	-2	13	-4	.
CC(C)n1cc(C(N)=S)c(=O)n(Cc2ccccc2)c1=O	-10	-4	0	-4	6.3*	3
O=C(O)Cc1sc(NC2CCCCC2)nc1-c1ccc(Cl)cc1	-15	-3	0	-17	5.3*	-1
Cc1c(N2C(=O)c3ccccc3C2=O)c(=O)n(-c2ccccc2)n1C	1	0	-2	10	-2	.
CCCCNC(=O)CSc1cc(=O)n(C)c2ccccc12	-9	-1	0	-2	6.1*	.
C[C@@H]1CN([C@@H](C)CO)C(=O)c2cc(-c3ccc(C#N)cc3)cnc2O[C@H]1CN(C)CC1CCCC1	.	-2	.	.	.	4
CCNC(=O)[C@H]1[C@H](CO)[C@H]2Cn3c(ccc(-c4ccccc4)c3=O)[C@@H]1N2C(=O)CC1CC1	.	.	.	.	.	1
C[C@H]1CN([C@@H](C)CO)C(=O)Cc2cc(NC(=O)Cc3ccccc3)ccc2O[C@@H]1CN(C)Cc1ccncc1	.	1	.	.	.	2
CC(=O)Oc1ccc(C(=O)Nc2ccc(C3(C#N)CCCC3)cc2)cc1	7	4	0	-3	12*	2
C[C@@H]1O[C@@H](O[C@H]2[C@H](O)[C@@H](O)[C@H](Oc3c(-c4ccc(O)cc4)oc4cc(O)cc(O)c4c3=O)O[C@@H]2CO)[C@H](O)[C@H](O)[C@H]1O	7	-2	.	55*	.	3
CN(C)c1ccc2c(c1)[C@H]1C[C@H](CC(=O)NCc3ccc(Oc4ccccc4)cc3)O[C@H](CO)[C@H]1O2	.	0	.	.	.	0
